Test results from ChEMBL document CHEMBL1177686, “Constrained peptidomimetics as antiplasmodial falcipain-2 inhibitors” (Bioorg Med Chem, 2010).

Tests used:
[1] = target: T1, Falcipain 2 (Plasmodium falciparum) (UniProt Q9N6S8); test: Ratio of Kinact to Ki for Plasmodium falciparum recombinant falcipain-2 after 10 min
T1 sequence (whole entry): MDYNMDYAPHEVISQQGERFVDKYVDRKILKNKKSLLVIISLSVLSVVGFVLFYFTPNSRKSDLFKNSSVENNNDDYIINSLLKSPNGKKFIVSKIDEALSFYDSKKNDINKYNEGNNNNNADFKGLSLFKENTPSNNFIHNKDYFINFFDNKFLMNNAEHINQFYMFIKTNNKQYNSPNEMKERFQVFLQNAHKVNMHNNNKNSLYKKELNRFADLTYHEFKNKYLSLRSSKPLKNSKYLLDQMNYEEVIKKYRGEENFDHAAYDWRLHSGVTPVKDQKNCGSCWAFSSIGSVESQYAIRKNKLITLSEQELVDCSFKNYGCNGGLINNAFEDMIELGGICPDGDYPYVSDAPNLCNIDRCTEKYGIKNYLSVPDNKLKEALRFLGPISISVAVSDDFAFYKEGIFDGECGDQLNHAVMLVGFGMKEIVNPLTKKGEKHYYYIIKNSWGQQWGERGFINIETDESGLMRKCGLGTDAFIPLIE

Plasmodium falciparum = test: Antiplasmodial activity against Plasmodium falciparum FCBR infected in human erythrocytes assessed as parasite viability; assay type: functional, organism-based; settings: FCBR/Columbia
Method in brief: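 P. falciparum FCBR kept in human A Rh+ erythrocytes, RPMI 1640 with 25 mM HEPES, 20 mM bicarbonate, 0.5% AlbuMAX I, 2.5% hematocrit, 37 °C, 94% N2/1% O2/5% CO2. Early-stage parasites plated at 1% parasitemia with compound (DMSO stock diluted 10-fold in 50% ethanol), 100-0.0488 µM, quadruplicates. Ethanol-only negative and 2 µM chloroquine positive controls. Viability assayed by a published method.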

[2] = Selectivity ratio of Ki for Plasmodium falciparum recombinant falcipain-2 to Ki for Trypanosoma brucei rhodesiense rhodesain
Falcipain 2 = target: T2, Falcipain 2 (Plasmodium falciparum, UniProt Q9N6S8); test: Inhibition of Plasmodium falciparum recombinant falcipain-2 after 10 min
T2 sequence (Q9N6S8 whole entry): T1 sequence (whole entry)

Cathepsin B = Cathepsin B (Homo sapiens, UniProt P07858); test: Inhibition of human cathepsin B
Procathepsin L [3] = target: T3, Procathepsin L (Homo sapiens, UniProt P07711); test: Inhibition of human cathepsin L
Method in brief: (§1)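 Cathepsin L assay on Cbz-Phe-Arg-AMC 5 µM. […] Second-order constant k2nd taken as kinac/Ki.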
Target sequence in this assay (P07711 whole entry): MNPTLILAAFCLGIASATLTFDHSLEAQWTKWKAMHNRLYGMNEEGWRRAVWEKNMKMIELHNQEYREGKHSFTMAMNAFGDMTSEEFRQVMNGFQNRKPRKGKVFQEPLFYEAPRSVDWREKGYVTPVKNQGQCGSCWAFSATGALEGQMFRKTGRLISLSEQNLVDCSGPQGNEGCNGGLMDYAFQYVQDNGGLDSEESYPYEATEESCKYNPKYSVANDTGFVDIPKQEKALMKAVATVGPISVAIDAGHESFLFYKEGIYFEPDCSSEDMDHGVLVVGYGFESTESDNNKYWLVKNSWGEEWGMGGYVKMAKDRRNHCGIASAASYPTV

Procathepsin L [4] = target: T3, Procathepsin L; test: Ratio of Kinact to Ki for human cathepsin L; method in brief: as §1
Target sequence in this assay (P07711 114-333 limits assumed): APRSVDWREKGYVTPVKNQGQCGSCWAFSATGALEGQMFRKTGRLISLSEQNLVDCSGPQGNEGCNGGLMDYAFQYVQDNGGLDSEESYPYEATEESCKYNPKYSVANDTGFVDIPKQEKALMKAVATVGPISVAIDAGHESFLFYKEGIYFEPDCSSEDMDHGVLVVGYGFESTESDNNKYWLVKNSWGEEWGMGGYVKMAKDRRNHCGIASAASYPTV

Rhodesain = Rhodesain (Trypanosoma brucei rhodesiense, UniProt Q95PM0); test: Inhibition of Trypanosoma brucei rhodesiense rhodesain after 10 mins
Chain of Rhodesain (Q95PM0 whole entry): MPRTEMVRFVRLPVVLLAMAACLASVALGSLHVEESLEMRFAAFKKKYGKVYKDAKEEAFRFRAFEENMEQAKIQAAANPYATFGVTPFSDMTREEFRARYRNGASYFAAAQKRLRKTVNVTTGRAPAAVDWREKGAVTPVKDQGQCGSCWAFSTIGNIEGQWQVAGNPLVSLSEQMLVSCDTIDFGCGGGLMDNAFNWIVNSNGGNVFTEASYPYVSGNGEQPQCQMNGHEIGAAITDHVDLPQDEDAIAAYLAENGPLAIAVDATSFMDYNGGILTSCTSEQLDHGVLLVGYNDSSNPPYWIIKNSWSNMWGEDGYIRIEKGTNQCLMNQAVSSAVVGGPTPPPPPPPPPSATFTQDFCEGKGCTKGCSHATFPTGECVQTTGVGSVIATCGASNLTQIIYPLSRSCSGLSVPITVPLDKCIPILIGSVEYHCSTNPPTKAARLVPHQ
Method in brief: (§2)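 Rhodesain with Cbz-Phe-Arg-AMC 10 µM in 100 mM sodium acetate pH 5.5, 10 mM DTT. Fluorescence (ex 365/em 460 nm) read continuously for 10 min at increasing inhibitor levels, duplicate runs. Kiapp and kinac from hyperbolic kobs fit, corrected to Ki using Km 0.9 µM. k2nd as kinac/Ki, or from kobs/[I] when linear. Dixon plot if time-independent.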

[5] = target: Rhodesain (Trypanosoma brucei rhodesiense) (UniProt Q95PM0); test: Ratio of Kinact to Ki for Trypanosoma brucei rhodesiense rhodesain after 10 mins; method in brief: as §2
Chain of Rhodesain (Trypanosoma brucei rhodesiense) (Q95PM0 1-450): as the sequence (Q95PM0 whole entry) above

Row | SMILES | Ratio [1] | Activity (Plasmodium falciparum) | Ratio Ki [2] | Ki (Falcipain 2) | Ki (Cathepsin B) | Ki (Procathepsin L [3]) | Ratio (Procathepsin L [4]) | IC50 (Plasmodium falciparum) | Ki (Rhodesain) | Ratio [5]
1 | CC(C)C[C@H](NC(=O)[C@H]1O[C@@H]1C(=O)O)C(=O)NCCCCN=C(N)N | 1.59e+06 | – | – | – | – | – | – | – | – | –
2 | C=CCNC(=O)CN1C(=O)[C@@H](CO)N=C(c2ccccc2)c2ccccc21 | – | Dose-dependent effect | 5 | – | – | – | – | – | – | –
3 | CCCCNC(=O)OC[C@H]1N=C(c2ccccc2)c2ccccc2N(CC(=O)NC/C=C/C(=O)OC)C1=O | – | Dose-dependent effect | 5 | > 100 µM | 20.4 µM | 2.7 µM | 9400 | – | – | –
4 | COC(=O)/C=C/CNC(=O)CN1C(=O)[C@@H](COC(=O)Nc2ccc(Cl)cc2C(F)(F)F)N=C(c2ccccc2)c2cc(Cl)ccc21 | 76000 | – | 5 | 0.46 µM | 6.1 µM | 29.8 µM | – | 28.9 µM | 0.087 µM | 220000
5 | COC(=O)/C=C/CNC(=O)CN1C(=O)[C@@H](COC(=O)Nc2ccc(Cl)cc2C(F)(F)F)N=C(c2ccccc2)c2ccccc21 | 3.57e+06 | – | 5 | 0.017 µM | – | – | – | – | 0.81 µM | 34600
6 | COC(=O)/C=C/CNC(=O)CN1C(=O)[C@@H](COC(=O)NC2CCCCC2)N=C(c2ccccc2)c2ccccc21 | – | Dose-dependent effect | 5 | 89 µM | 12.4 µM | 76.5 µM | – | – | – | –
7 | COC(=O)/C=C/CNC(=O)CN1C(=O)[C@@H](COC(=O)Nc2cccc3ccccc23)N=C(c2ccccc2)c2ccccc21 | – | – | 5 | 3.48 µM | 25 µM | 12.2 µM | 6400 | 17.6 µM | 0.93 µM | –
8 | COC(=O)/C=C/CNC(=O)CN1C(=O)[C@@H](COC(=O)Nc2ccc(Cl)cc2C(F)(F)F)N=C(c2ccc(OC)cc2)c2ccccc21 | – | – | 5 | > 100 µM | 10.9 µM | 59.9 µM | – | – | – | –
9 | COC(=O)/C=C/[C@H](CC(C)C)NC(=O)CN1C(=O)[C@@H](COC(=O)Nc2ccc(Cl)cc2C(F)(F)F)N=C(c2ccccc2)c2ccccc21 | 18000 | – | 5 | 2.22 µM | 39.1 µM | > 150 µM | – | 26.9 µM | 0.87 µM | 36000
10 | COC(=O)/C=C/CNC(=O)CN1C(=O)[C@@H](COC(=O)Nc2ccc(OC)cc2)N=C(c2ccccc2)c2ccccc21 | – | – | 5 | 15.1 µM | 2.23 µM | 12 µM | 12500 | 33.1 µM | 4.3 µM | –
11 | COC(=O)/C=C/CNC(=O)CN1C(=O)[C@@H](COC(=O)NC23CC4CC(CC(C4)C2)C3)N=C(c2ccccc2)c2ccccc21 | 1.16e+06 | – | 5 | 0.014 µM | 13.7 µM | 65 µM | 550 | 10.7 µM | 0.0026 µM | 4.62e+06
12 | COC(=O)/C=C/CNC(=O)CN1C(=O)[C@@H](COC(=O)Nc2ccc(Cl)cc2C(F)(F)F)N=C(c2ccc(Br)cc2)c2ccccc21 | 24500 | – | 5 | 1.56 µM | > 150 µM | > 150 µM | – | 6.33 µM | 0.47 µM | 46000
